Reference: ChEMBL document CHEMBL3259768, “Structure-activity relationships for vitamin D3-based aromatic a-ring analogues as hedgehog pathway inhibitors” (J Med Chem, 2014)
Active and inactive are the calls of the source. The calls are words filed in the database; no cut-off is given here.

Legend:
[1] = target: T1, Vitamin D3 receptor (Mus musculus) (UniProt P48281); assay: Activation of VDR in mouse C3H10T1/2 cells assessed as upregulation of CYP24A1 mRNA expression at 5 uM after 24 hrs by RT-PCR analysis relative to DMSO-treated control; assay type: cell-based; conditions: C3H 10T1/2
T1 sequence (whole entry): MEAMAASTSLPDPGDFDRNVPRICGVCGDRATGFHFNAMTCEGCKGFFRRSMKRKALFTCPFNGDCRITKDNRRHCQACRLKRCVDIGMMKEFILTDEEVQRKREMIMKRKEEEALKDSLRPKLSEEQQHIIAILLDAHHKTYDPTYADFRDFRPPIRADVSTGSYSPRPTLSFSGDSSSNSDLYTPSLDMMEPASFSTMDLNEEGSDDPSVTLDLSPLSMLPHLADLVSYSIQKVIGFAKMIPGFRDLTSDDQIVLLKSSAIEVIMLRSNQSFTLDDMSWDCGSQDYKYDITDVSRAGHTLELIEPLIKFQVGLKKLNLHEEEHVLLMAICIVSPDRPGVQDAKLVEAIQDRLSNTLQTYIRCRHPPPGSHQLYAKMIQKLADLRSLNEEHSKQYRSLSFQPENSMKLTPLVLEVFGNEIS
Summary of the method: (§1)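 Cyp24A1 mRNA read by qPCR after 24 h exposure at 5 μM. Up-regulation normalized to DMSO control, set to 1.0.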

[2] = Inhibition of hedgehog signaling pathway-mediated GLI1 mRNA expression in mouse C3H10T1/2 cells assessed as residual activity at 5 uM after 24 hrs by RT-PCR analysis relative to 20alpha-hydroxycholesterol/22(S)-hydroxycholesterol; assay type: cell-based; conditions: C3H 10T1/2
Summary of the method: (§2)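 C3H10T1/2 cells co-treated with analogue and the oxysterol Hh activators 20α-hydroxycholesterol plus 22(S)-hydroxycholesterol (5 μM each) for 24 h. Gli1 mRNA measured by qPCR as % of OHC-only control (100%). Analogue at 5 μM, or at 0.5 μM where stated.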

[3] = target: T1, Vitamin D3 receptor (Mus musculus); assay: Activation of VDR in mouse ASZ001 cells assessed as upregulation of CYP24A1 mRNA expression at 5 uM after 24 hrs by RT-PCR analysis relative to DMSO-treated control; assay type: cell-based; summary of the method: as §1
[4] = Inhibition of hedgehog signaling pathway-mediated GLI1 mRNA expression in mouse ASZ001 cells after 24 hrs by RT-PCR analysis; assay type: cell-based; conditions: ASZ001, 24 h
Summary of the method: (§3)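 ASZ001 (murine BCC) or DAOY (human medulloblastoma) cells given analogue at a range of concentrations. Gli1 and Ptch mRNA quantified by qPCR. IC50 given as mean ± SEM of at least two experiments in triplicate.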

[5] = Inhibition of hedgehog signaling pathway-mediated GLI1 mRNA expression in mouse C3H10T1/2 cells after 24 hrs by RT-PCR analysis; assay type: cell-based; conditions: for inhibition: C3H 10T1/2; for IC50: C3H 10T1/2, 24 h
Summary of the method: (§4)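 OHC-stimulated C3H10T1/2 cells (20α- and 22(S)-hydroxycholesterol, 5 μM each) given analogue at a range of concentrations. Gli1 and Ptch mRNA quantified by qPCR. IC50 given as mean ± SEM of at least two experiments run in triplicate.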

[6] = Inhibition of hedgehog signaling pathway-mediated GLI1 mRNA expression in human DaOY cells after 24 hrs by RT-PCR analysis; assay type: cell-based; summary of the method: as §3
[7] = target: T2, Vitamin D3 receptor (Homo sapiens) (UniProt P11473); assay: Competitive binding affinity to full length human VDR by fluorescence polarization assay
T2 sequence (whole entry): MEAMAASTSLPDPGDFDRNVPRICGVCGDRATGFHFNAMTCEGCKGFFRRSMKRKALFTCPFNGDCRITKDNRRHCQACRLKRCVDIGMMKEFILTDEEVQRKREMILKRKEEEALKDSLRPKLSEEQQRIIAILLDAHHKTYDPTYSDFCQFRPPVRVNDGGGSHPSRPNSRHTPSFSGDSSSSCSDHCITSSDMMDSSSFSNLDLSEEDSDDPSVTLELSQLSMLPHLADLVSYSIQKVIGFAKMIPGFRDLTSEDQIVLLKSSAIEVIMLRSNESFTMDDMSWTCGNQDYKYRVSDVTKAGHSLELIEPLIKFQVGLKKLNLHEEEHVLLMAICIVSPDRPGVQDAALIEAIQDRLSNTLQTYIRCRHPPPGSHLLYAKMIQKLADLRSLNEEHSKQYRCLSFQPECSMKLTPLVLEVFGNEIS
Summary of the method: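 Fluorescence polarization competition against a tight-binding fluorescent ligand on full-length human VDR. Tested at up to 100 μM, with calcitriol as positive control. At least two separate experiments.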

[8] = Inhibition of hedgehog signaling pathway-mediated PTCH mRNA expression in mouse C3H10T1/2 cells after 24 hrs by RT-PCR analysis; assay type: cell-based; conditions: C3H 10T1/2, 24 h; summary of the method: as §4
[9] = target: T2, Vitamin D3 receptor (Homo sapiens); assay: Activation of VDR in human DaOY cells assessed as upregulation of CYP24A1 mRNA expression at 5 uM after 24 hrs by RT-PCR analysis relative to DMSO-treated control; assay type: cell-based; summary of the method: as §1
[10] = Inhibition of hedgehog signaling pathway-mediated PTCH mRNA expression in human DaOY cells after 24 hrs by RT-PCR analysis; assay type: cell-based; summary of the method: as §3
[11] = Inhibition of hedgehog signaling pathway-mediated PTCH mRNA expression in mouse ASZ001 cells up to 10 uM after 24 hrs by RT-PCR analysis; assay type: cell-based
[12] = Inhibition of hedgehog signaling pathway-mediated GLI1 mRNA expression in mouse C3H10T1/2 cells assessed as residual activity at 0.5 uM after 24 hrs by RT-PCR analysis relative to 20alpha-hydroxycholesterol/22(S)-hydroxycholesterol; assay type: cell-based; conditions: C3H 10T1/2; summary of the method: as §2
[13] = Inhibition of hedgehog signaling pathway-mediated GLI1 mRNA expression in mouse C3H10T1/2 cells after 24 hrs by RT-PCR analysis in presence of (1R,3aR,4S,7aR)-7a-methyl-1-((R)-6-methylheptan-2-yl)octahydro-1H-inden-4-yl 3-hydroxybenzoate; assay type: cell-based; conditions: C3H 10T1/2

## CC(C)CCC[C@@H](C)[C@H]1CC[C@H]2[C@@H](OC(=O)c3cccnc3O)CCC[C@]12C
[1]
  fold change (FC): 7.5
[2]
  Activity: 23%

## CC(C)CCC[C@@H](C)[C@H]1CC[C@H]2[C@@H](OC(=O)c3ccco3)CCC[C@]12C
[1]
  fold change (FC): 1.7
[2]
  Activity: 95%

## CC(C)CCC[C@@H](C)[C@H]1CC[C@H]2[C@@H](OC(=O)c3ccsc3)CCC[C@]12C
[1]
  fold change (FC): 1.3
[2]
  Activity: 109%

## CC(C)CCC[C@@H](C)[C@H]1CC[C@H]2[C@@H](OC(=O)c3ccc(O)cc3)CCC[C@]12C
[3]
  fold change (FC): 6.3
[4]
  IC50: 6.6 µM
[5]
  inhibition: Dose-dependent effect
  IC50: 2800 nM
[6]
  IC50: > 10 µM
[7]
  Activity: > 100 µM
[8]
  IC50: 3.3 µM
[9]
  fold change (FC): 1.5
[1]
  fold change (FC): 18.8
[10]
  IC50: > 10 µM
[2]
  Activity: 2.4%

## CC(C)CCC[C@@H](C)[C@H]1CC[C@H]2[C@@H](OC(=O)c3ncccc3O)CCC[C@]12C
[1]
  fold change (FC): 3.1
[2]
  Activity: 36.5%

## CC(C)CCC[C@@H](C)[C@H]1CC[C@H]2[C@@H](OC(=O)c3ccc(N(C)C)cc3)CCC[C@]12C
[1]
  fold change (FC): 1.4
[2]
  Activity: 107%

## CC(C)CCC[C@@H](C)[C@H]1CC[C@H]2[C@@H](OC(=O)c3ccoc3)CCC[C@]12C
[1]
  fold change (FC): 2.2
[2]
  Activity: 91.5%

## CC(C)CCC[C@@H](C)[C@H]1CC[C@H]2[C@@H](OC(=O)c3ccc4cc(O)ccc4c3)CCC[C@]12C
[1]
  fold change (FC): 0.8
[2]
  Activity: 91.9%

## CC(C)CCC[C@@H](C)[C@H]1CC[C@H]2[C@@H](OC(=O)c3ccc4ccccc4c3)CCC[C@]12C
[1]
  fold change (FC): 3
[2]
  Activity: 77.4%

## CC(C)CCC[C@@H](C)[C@H]1CC[C@H]2[C@@H](OC(=O)c3cccs3)CCC[C@]12C
[1]
  fold change (FC): 1.6
[2]
  Activity: 109%

## CC(C)CCC[C@@H](C)[C@H]1CC[C@H]2[C@@H](OC(=O)c3cccc(N)c3)CCC[C@]12C
[3]
  fold change (FC): 2.5
[4]
  IC50: 7.1 µM
[5]
  inhibition: Dose-dependent effect
  IC50: 1300 nM
[6]
  IC50: 9.2 µM
[8]
  IC50: 2.5 µM
[9]
  fold change (FC): 0.5
[1]
  fold change (FC): 24.3
[10]
  IC50: > 10 µM
[2]
  Activity: 2.4%

## CC(C)CCC[C@@H](C)[C@H]1CC[C@H]2[C@@H](OC(=O)c3cc(O)cc(O)c3)CCC[C@]12C
[3]
  fold change (FC): 3.6
[4]
  IC50: 4.1 µM
[5]
  inhibition: Dose-dependent effect
  IC50: 1800 nM
[6]
  IC50: 5.7 µM
[7]
  Activity: > 100 µM
[8]
  IC50: 4.5 µM
[9]
  fold change (FC): 0.3
[1]
  fold change (FC): 19
[10]
  IC50: > 10 µM
[2]
  Activity: 8.6%

## CC(C)CCC[C@@H](C)[C@H]1CC[C@H]2[C@@H](OC(=O)c3cc4ccccc4[nH]3)CCC[C@]12C
[1]
  fold change (FC): 2.7
[2]
  Activity: 84.5%

## CC(C)CCC[C@@H](C)[C@H]1CC[C@H]2[C@@H](O)CCC[C@]12C
[1]
  fold change (FC): 3.6
[2]
  Activity: 46.4%

## CC(C)CCC[C@@H](C)[C@H]1CC[C@H]2[C@@H](OC(=O)c3ccc(N)cc3)CCC[C@]12C
[3]
  fold change (FC): 2.1
[4]
  IC50: 5.3 µM
[5]
  inhibition: Dose-dependent effect
  IC50: 1000 nM
[6]
  IC50: > 10 µM
[7]
  Activity: > 100 µM
[8]
  IC50: 2.9 µM
[9]
  fold change (FC): 2.2
[1]
  fold change (FC): 140
[10]
  IC50: > 10 µM
[2]
  Activity: 15.4%

## COc1ccc(C(=O)O[C@H]2CCC[C@]3(C)[C@@H]([C@H](C)CCCC(C)C)CC[C@@H]23)cc1
[1]
  fold change (FC): 0.9
[2]
  Activity: 113%

## CC(C)CCC[C@@H](C)[C@H]1CC[C@H]2[C@@H](OC(=O)c3cccnc3)CCC[C@]12C
[1]
  fold change (FC): 17.1
[2]
  Activity: 20.7%

## CC(C)CCC[C@@H](C)[C@H]1CC[C@H]2[C@@H](OC(=O)c3ccncc3)CCC[C@]12C
[1]
  fold change (FC): 14.7
[2]
  Activity: 51.1%

## CC(C)CCC[C@@H](C)[C@H]1CC[C@H]2[C@@H](OC(=O)c3ccc(Cl)cc3)CCC[C@]12C
[1]
  fold change (FC): 0.8
[2]
  Activity: 77.7%

## CC(C)CCC[C@@H](C)[C@H]1CC[C@H]2[C@@H](OC(=O)c3ccccn3)CCC[C@]12C
[3]
  fold change (FC): 4.8
[4]
  IC50: 4.8 µM
[5]
  inhibition: Dose-dependent effect
  IC50: 4700 nM
[6]
  IC50: > 10 µM
[7]
  Activity: > 100 µM
[8]
  IC50: 12.6 µM
[9]
  fold change (FC): 1.1
[1]
  fold change (FC): 57.1
[10]
  IC50: > 10 µM
[2]
  Activity: 14.1%

## COc1ccccc1C(=O)O[C@H]1CCC[C@]2(C)[C@@H]([C@H](C)CCCC(C)C)CC[C@@H]12
[1]
  fold change (FC): 0.9
[2]
  Activity: 98%

## CC(C)CCC[C@@H](C)[C@H]1CC[C@H]2[C@@H](OC(=O)c3ccccc3Cl)CCC[C@]12C
[1]
  fold change (FC): 0.9
[2]
  Activity: 109%

## CC(C)CCC[C@@H](C)[C@H]1CC[C@H]2[C@@H](OC(=O)c3ccccc3O)CCC[C@]12C
[1]
  fold change (FC): 1.2
[2]
  Activity: 115%

## CC(C)CCC[C@@H](C)[C@H]1CC[C@H]2[C@@H](OC(=O)c3cccc4ccccc34)CCC[C@]12C
[1]
  fold change (FC): 2.7
[2]
  Activity: 82.3%

## CS(=O)(=O)c1ccc(C(=O)Nc2ccc(Cl)c(-c3ccccn3)c2)c(Cl)c1
[11]
  inhibition: inactive
[12]
  Activity: 4.8%
[13]
  inhibition: Active

## CC(C)CCC[C@@H](C)[C@H]1CC[C@H]2[C@@H](OC(=O)c3cc(O)c(O)c(O)c3)CCC[C@]12C
[3]
  fold change (FC): 1.3
[4]
  IC50: 8.1 µM
[5]
  inhibition: Dose-dependent effect
  IC50: 1100 nM
[6]
  IC50: 9.2 µM
[7]
  Activity: > 100 µM
[8]
  IC50: 1.3 µM
[9]
  fold change (FC): 1
[1]
  fold change (FC): 11
[10]
  IC50: > 10 µM
[2]
  Activity: 5.1%

## CC(C)CCC[C@@H](C)[C@H]1CC[C@H]2[C@@H](OC(=O)c3cccc4cc(O)ccc34)CCC[C@]12C
[1]
  fold change (FC): 4.7
[2]
  Activity: 103%
